Source: PubChem BioAssay AID719 (SRMLSC, 2007)
About 940 (1.1%) of roughly 85,000 compounds were called active. The entries come from a sample that favours actives as a whole. A number with no mark means an inactive call.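 The calls were made as follows: active = viability at or below 50% in the single dose screen; inactive = viability above 50%.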

assay: antiproliferative effect on LL 47 fibroblasts – human, LL 47 cells, CellTiter-Glo luminescence, primary screen (AID 719); conditions: LL 47 human lung fibroblast viability, ATP luminescence; at 10 µM; active compounds read low;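 also: compound exposure lasted 72 h before the ATP readout; 100% = median luminescence of untreated cell-only wells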
In short: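 Assay system: human lung fibroblast line LL 47, low passage. Input: 1,150 fibroblasts seeded per well. Times: overnight cell rest, 72 h compound treatment at 37 °C. Evaluation: % viability of median cell-only signal. Technique: luminescent ATP detection, CellTiter-Glo. Control set: cell-only wells, no compound.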

Compound	viability
O=C(CN1CCCCCC1)N1c2ccccc2Sc2ccc(C(F)(F)F)cc21	96%
C=CCO/N=C(\C)c1c(O)c(C)c(-c2ccccc2)n(-c2ccccc2)c1=O	99.4%
O=C(c1cccc(C(=O)N2CCN(c3ccc(F)cc3)CC2)c1)N1CCN(c2ccc(F)cc2)CC1	97.2%
CC(C)CC(N=C1NC(C)(C)Cc2ccccc21)C(=O)O (stereo unspecified)	111%
COc1ccccc1N1CCN(C(=O)CN(Cc2ccc(Cl)cc2)S(C)(=O)=O)CC1	98.3%
O=C(Cn1c(=O)sc2ccccc21)Nc1nc2c(s1)CCCC2	100%
O=C(NCCN1CCOCC1)c1c(F)c(F)c(F)c(F)c1F	97.6%
CN(C)S(=O)(=O)c1ccc(N2CCCC2)c(C(=O)NCc2ccccc2)c1	98.3%
Cc1ccc(C(=O)NCC2CCCO2)o1 (stereo unspecified)	101%
CNc1nc(SC)nc(N(C#N)CC(=O)OC)n1	107%
Cc1ccc(S(=O)(=O)NCCN2CCOCC2)cc1C	108%
Cc1cc(C)c2c(n1)nn1c(-n3ccnc3)cc(C)nc21	101%
COc1ccc(-c2nc3ccccc3n2CCC(C)C)cc1OC	99.3%
CCC(c1nnnn1C(C)(C)C)N(Cc1cc2cccc(C)c2n2nnnc12)C1CCCC1 (stereo unspecified)	95.7%
Fc1ccccc1/C=C1\CCCC2=C1Nc1ncnn1C2c1ccccc1F (stereo unspecified)	3.89% (active)
CCOC(=O)CSc1nnc(CNC(=O)c2ccco2)n1-c1ccc(F)cc1	103%
CCOc1ccc(Cn2nnc(C(=O)NCc3ccccc3)c2N)cc1	84.8%
CCOC(=O)N1CCN(S(=O)(=O)c2ccc(C(=O)Nc3ccc(F)cc3F)cc2)CC1	47.5% (active)
O=C(NCc1cccnc1)Nc1ccccc1F	96.7%
COc1ccccc1Nc1nc(N)nc(CN(C)C2CCCCC2)n1	94.3%
COC(=O)c1ccccc1NC(=O)Cc1ccccc1OC	102%
Cc1cc(C)n(-c2nnc(C)n2NC(=O)c2cccc(Cl)c2)n1	94.7%
Cc1cc(Br)ccc1NC(=O)C1CCCO1 (stereo unspecified)	91.1%
CCOc1ccc(NC(=O)C2CCCN(C(=O)Nc3ccccc3)C2)cc1 (stereo unspecified)	105%

Compound	viability
CCNC(=O)NC(=O)C(C)OC(=O)c1cc(S(=O)(=O)N2CCCCCC2)ccc1OC (stereo unspecified)	94.5%
COc1ccc(-c2nnco2)cc1OC	103%
CCN1CCc2c(C#N)c(NCc3ccccc3)nc(NCCO)c2C1	86.2%
N#CC1=C(N)Oc2c(sc3ccccc23)C1c1ccco1 (stereo unspecified)	20.2% (active)
CCOc1cc(N2CCOCC2)c(OCC)cc1NC(=O)COC(=O)[C@H](Cc1c[nH]c2ccccc12)NC(C)=O	105%
Cc1cccc2nc(CSc3nc4[nH]ncc4c(=O)n3-c3cccc(Cl)c3)cc(=O)n12	68.1%
OCCCN1c2ccccc2Nc2nnc(-c3ccccc3)cc21	89.3%
Cc1cccc(NC(=O)Nc2cccc(Oc3c(F)c(F)c(F)c(F)c3F)c2)c1	49.6% (active)
CCC(C(=O)NCc1ccc(OC)cc1)n1nc(C)n2c(cc3occc32)c1=O (stereo unspecified)	95.5%
CN(Cc1ccccc1)C(=O)COc1ccccc1	104%
O=C(CSc1nc2cccnc2n1Cc1ccccc1)N1CCc2ccccc21	104%
CCOc1cc(N2CCOCC2)c(OCC)cc1NC(=O)COc1cccc2cccnc12	31% (active)
COC(=O)c1sc(NC(=O)c2ccc(OC)cc2OC)nc1C	91.9%
CCOc1cc(NC(=O)c2ccco2)c(OCC)cc1NC(=O)COc1ccccc1	99.7%
CC(OC(=O)CN1C(=O)C2CCCCC2C1=O)C(=O)Nc1ncc(Cl)cc1Cl (stereo unspecified)	98.2%
Cc1nn(Cc2ccccc2)c2c1C(c1ccccc1)C(C#N)=C(N)O2 (stereo unspecified)	98.6%
c1ccc(-n2nc3ccccc3n2)cc1	100%
CCN(CC)C(=O)CSc1nnc(-c2cccc(OC)c2)o1	101%
CC1=CC(C)(C)Nc2ccc(OC(=O)C(Cc3ccccc3)N3C(=O)C4CCCCC4C3=O)cc21 (stereo unspecified)	94.3%
CC(=O)c1cccc(NC(=O)Nc2ccc(C)cc2)c1	109%
Cc1ccc(C)c(NC2=NCC(=O)N2c2ccc3c(c2)OCCO3)c1	120%
O=C(NCc1ccccc1)C1CCCN(S(=O)(=O)c2cccs2)C1 (stereo unspecified)	94.6%
O=C(Nc1cccc(NC(=O)c2ccco2)c1)c1cnccn1	103%
CO/N=C(/CS(=O)(=O)c1ccc(Br)cc1)c1ccc(OC)cc1	90.9%

Compound	viability
CCC(=O)Nc1sc(C(=O)N2CCCCC2)c(C)c1C#N	98%
CCOc1ccccc1NC(=O)C1CCCN(C(=O)Nc2ccccc2)C1 (stereo unspecified)	106%
Cc1ccc(-n2c(SCC(=O)Nc3ccc4c(c3)OCO4)nnc2-c2ccoc2C)cc1	99%
O=C(CCN1C(=O)c2ccccc2C1=O)NCCN1CCOCC1	104%
CC(=O)NC1=NN(C(C)=O)C(C)(c2ccc(Cl)s2)S1 (stereo unspecified)	67.1%
CCOC(=O)c1c(NC(=O)CCl)sc(C(=O)N(CC)CC)c1C	28% (active)
COc1ccc(C(=O)Nc2ccc3c(c2)OCO3)cc1OC	100%
COC(=O)CSc1nc2c(c(C3CC=CCC3)c1C#N)CCC2 (stereo unspecified)	101%
COc1cccc(NC(=O)Cc2ccc(C)cc2)c1	91.5%
CC1(C)NC(=O)N(CCCCSc2ccc(Cl)cc2)C1=O	95%
COc1ccc(CNCCCO)cc1OC	95.2%
CCOc1cc(NC(=O)c2cnccn2)c(OCC)cc1NC(=O)c1ccc(C)cc1	97.9%
CCNc1nc(NC(C)C)nc(OCCOC(=O)c2ccccc2)n1	108%
O=C1C=C(c2ccc(Cl)cc2)C(=O)N1Nc1ccccc1	49.3% (active)
O=C(NCCSCc1ccccc1)c1ccc(Cl)c(S(=O)(=O)N2CCOCC2)c1	92.8%
Cc1nc(NC(=O)CN(C)S(=O)(=O)c2ccc(Cl)cc2)sc1C	98.6%
C/C(=N\NC(=O)c1ccc(C)cc1)C1C(=O)c2ccccc2C1=O	103%
O=C(c1ccccc1Oc1ccccc1)N1CCN(c2ccc(F)cc2)CC1	99.7%
Cc1ccc(-n2c(SCC(=O)Nc3ccc4c(c3)OCO4)nnc2-c2ccccn2)cc1	42.1% (active)
COc1cccc(NC(=O)CN(C)S(=O)(=O)c2ccc(C)cc2)c1	93.1%
Nc1c(C(=O)NCc2ccccc2)nnn1Cc1cccc(Cl)c1	44.6% (active)
COC(=O)C(NC(C)=O)(Nc1nc2c(s1)CCCC2)C(F)(F)F (stereo unspecified)	103%
COc1ccc(C)c(Cn2c(-c3nonc3N)nc3ccccc32)c1	42.2% (active)
COc1cccc(-c2nnc(NC(=O)c3ccc(S(=O)(=O)N(CC(C)C)CC(C)C)cc3)o2)c1	8.59% (active)

Compound	viability
CCc1ccc2c(c1)C1(NN=C(c3ccccc3)S1)C(=O)N2 (stereo unspecified)	32.1% (active)
O=C1Nc2ccccc2C12Nc1ccccc1S2 (stereo unspecified)	92.1%
C=CCn1c(SCC(=O)/C(C#N)=C(\C)N)nc2sc(C)c(C)c2c1=O	34.3% (active)
c1ccc(-c2nc(NCc3ccco3)c3ccccc3n2)cc1	95.9%
CC(C)CCNc1nc(N2CCCC2)c2c(c1C#N)CCN(C)C2	30.8% (active)
CC(C)C(=O)NC(NC(=S)NC1CCS(=O)(=O)C1)C(Cl)(Cl)Cl (stereo unspecified)	104%
C/C=C/C(=O)Nc1nnc(C(C)C)s1	103%
Cc1cc(C)c2c(n1)nn1c(N3CCOCC3)cc(C)nc21	82.4%
CCn1c(/C=C/c2ccc([N+](=O)[O-])o2)nc2ccccc2c1=O	9.18% (active)
COc1ccc(Nc2oc(-c3ccccc3Cl)nc2C#N)cc1	23.1% (active)
CC(=O)Oc1cc2c(C(=O)NCCN3CCOCC3)c(C)oc2c2ccccc12	8.08% (active)
CC(C)N1C(=S)SC(C)(C)C1n1oc(=O)n(-c2ccc(Cl)c(Cl)c2)c1=O (stereo unspecified)	87.5%
COCCCn1c(SCC(=O)Nc2ccccc2)nnc1-c1ccncc1	108%
COc1ccc(CN(CC(=O)NC2CCCC2)C(=O)CCC(=O)Nc2cc(C)on2)cc1	101%
Cc1ccc(N(Cc2ccc(C(=O)Nc3ccccc3C(=O)NCc3ccco3)cc2)S(C)(=O)=O)cc1C	97%
COc1ccc(-c2cc(C(F)(F)F)nc(NCc3cccnc3)n2)cc1	87.3%
CC1CCc2c(sc3nc4n(c(=O)c23)CCS4)C1 (stereo unspecified)	104%
Cc1ccc(NC(=S)NC(NC(=O)Cc2cccc3ccccc23)C(Cl)(Cl)Cl)cc1 (stereo unspecified)	49.6% (active)
O=C(Cn1cnc2c(nnn2Cc2ccc(F)cc2)c1=O)NCc1ccc2c(c1)OCO2	93.2%
CC1(C)CCc2nc(SCc3ccccc3)c(C#N)cc2C1	95.3%
O=C(c1cccc(S(=O)(=O)N2CCOCC2)c1)N1CCOCC1	104%
Cc1cc2c(c(=O)n1Cc1ccco1)C(c1ccccc1)C(C#N)=C(N)O2 (stereo unspecified)	107%
CCOc1cccc(-c2nnc3sc(COc4ccc(OC)cc4)nn23)c1	99.8%
Cc1ccc(CN(C(=O)c2sc3ccccc3c2Cl)C2CCS(=O)(=O)C2)cc1 (stereo unspecified)	89.4%
